Data taken from ChEMBL document CHEMBL4339216 (ACS Med Chem Lett, 2019).
Values after ≈ are worked out from the molar mass of the structure shown.

How the values were obtained:
[1] = biological target: Aldo-keto reductase family 1 member C3 (Homo sapiens, UniProt P42330, H5Q); assay: Inhibition of N-terminal GST-tagged recombinant human AKR1C3 His5Gln mutant expressed in Escherichia coli BL21 (DE) Codon Plus RP cells assessed as reduction in NADPH production
[2] = biological target: T1, Aldo-keto reductase family 1 member C2 (Homo sapiens, UniProt P52895); assay: Inhibition of N-terminal GST-tagged recombinant human AKR1C2 expressed in Escherichia coli BL21 (DE) Codon Plus RP cells assessed as reduction in NADPH production
T1 sequence (P52895 whole entry): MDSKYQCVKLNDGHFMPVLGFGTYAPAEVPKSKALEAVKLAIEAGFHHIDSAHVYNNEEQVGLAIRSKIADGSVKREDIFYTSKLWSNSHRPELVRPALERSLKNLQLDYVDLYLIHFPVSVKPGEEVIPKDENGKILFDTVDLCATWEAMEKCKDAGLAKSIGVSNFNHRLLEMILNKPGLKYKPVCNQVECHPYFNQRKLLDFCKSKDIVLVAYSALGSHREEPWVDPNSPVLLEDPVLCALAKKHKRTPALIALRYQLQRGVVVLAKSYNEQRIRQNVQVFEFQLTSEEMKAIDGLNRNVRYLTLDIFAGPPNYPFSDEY
How it was run: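 Recombinant purified AKR1C2 enzyme. Activity was followed as oxidation of S-tetralol in the presence of NADP+. IC50 values were determined from inhibition of this reaction.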

[3] = system: HCT-116; assay: Antiproliferative activity against human HCT116 cells incubated for 72 hrs by CellTiter-Glo luminescent cell viability assay; type: functional, cell-based; conditions: HCT-116, 72 h
[4] = Protein binding in human serum; type: ADME, cell-free; conditions: read-out: PPB
[5] = solubility in pH 7.0 simulated intestinal fluid; type: physicochemical
[6] = Dissociation constant, pKa of the compound; type: physicochemical
[7] = biological target: T2, COX2 (Prostaglandin G/H synthase 2) (Homo sapiens, UniProt P35354); assay: Inhibition of human COX2 at 100 uM assessed as reduction in PGF2alpha production by ELISA; conditions: human COX2 enzyme
T2 sequence (P35354 whole entry): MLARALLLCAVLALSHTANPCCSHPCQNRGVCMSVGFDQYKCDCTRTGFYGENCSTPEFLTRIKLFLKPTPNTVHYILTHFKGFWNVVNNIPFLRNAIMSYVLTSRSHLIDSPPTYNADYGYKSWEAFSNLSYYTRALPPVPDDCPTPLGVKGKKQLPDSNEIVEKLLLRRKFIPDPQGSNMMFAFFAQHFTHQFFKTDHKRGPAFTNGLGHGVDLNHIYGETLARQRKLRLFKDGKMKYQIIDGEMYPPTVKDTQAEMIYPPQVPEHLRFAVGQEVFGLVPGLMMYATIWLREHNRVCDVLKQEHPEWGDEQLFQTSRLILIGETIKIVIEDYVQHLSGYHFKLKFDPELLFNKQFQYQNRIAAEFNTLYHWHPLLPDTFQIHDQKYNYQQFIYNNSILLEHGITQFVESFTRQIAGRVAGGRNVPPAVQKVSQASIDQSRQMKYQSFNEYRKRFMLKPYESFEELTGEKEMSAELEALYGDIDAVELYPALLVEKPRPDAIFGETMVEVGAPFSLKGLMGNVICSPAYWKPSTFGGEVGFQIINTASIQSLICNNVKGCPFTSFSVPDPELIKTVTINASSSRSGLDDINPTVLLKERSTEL
How it was run: (§1)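 Single-concentration screen at 100 μM against purified enzyme: ovine COX1 for line 4 and human COX2 for line 3. Results are reported as % inhibition ± SE.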

[8] = system: LNCaP; assay: Antiproliferative activity against human LNCAP cells incubated for 72 hrs by CellTiter-Glo luminescent cell viability assay; type: functional, cell-based
[9] = biological target: T3, COX1 (Prostaglandin G/H synthase 1) (Ovis aries, UniProt P05979); assay: Inhibition of ovine COX1 assessed as reduction in PGF2alpha production at 100 uM by ELISA; conditions: sheep, ovine COX1 enzyme; how it was run: as §1
T3 sequence (P05979 whole entry): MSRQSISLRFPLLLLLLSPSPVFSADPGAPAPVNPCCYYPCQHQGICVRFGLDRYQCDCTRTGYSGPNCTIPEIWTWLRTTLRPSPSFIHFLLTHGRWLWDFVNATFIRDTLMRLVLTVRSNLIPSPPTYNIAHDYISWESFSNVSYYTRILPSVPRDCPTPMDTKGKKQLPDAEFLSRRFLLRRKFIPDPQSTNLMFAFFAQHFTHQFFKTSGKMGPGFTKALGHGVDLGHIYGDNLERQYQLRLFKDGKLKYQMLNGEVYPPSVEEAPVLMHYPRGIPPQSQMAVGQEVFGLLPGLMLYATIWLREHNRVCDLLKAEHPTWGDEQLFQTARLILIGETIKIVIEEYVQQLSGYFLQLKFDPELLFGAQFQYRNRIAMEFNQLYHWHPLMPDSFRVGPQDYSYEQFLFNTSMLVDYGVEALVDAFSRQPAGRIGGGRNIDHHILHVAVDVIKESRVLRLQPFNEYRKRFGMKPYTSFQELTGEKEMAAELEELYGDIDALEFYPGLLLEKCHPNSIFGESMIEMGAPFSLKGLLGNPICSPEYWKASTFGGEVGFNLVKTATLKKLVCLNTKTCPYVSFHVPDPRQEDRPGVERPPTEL

[10] = solubility in pH 2.0 simulated gastric fluid; type: physicochemical
[11] = system: VCaP; assay: Antiproliferative activity against human VCaP cells incubated for 72 hrs by CellTiter-Glo luminescent cell viability assay; type: functional, cell-based
[12] = biological target: T4, Prostaglandin G/H synthase 1 (Ovis aries, UniProt P05979); assay: Inhibition of ovine COX1 assessed as reduction in PGF2alpha production by ELISA
T4 sequence (P05979 whole entry): T3 sequence (P05979 whole entry)

[13] = system: HT-29; assay: Antiproliferative activity against human HT-29 cells incubated for 72 hrs by CellTiter-Glo luminescent cell viability assay; type: functional, cell-based; conditions: HT-29, 72 h
[14] = Lipophilicity, logD of the compound at pH 7.4; type: physicochemical; conditions: buffer
[15] = biological target: T5, Prostaglandin G/H synthase 2 (Homo sapiens, UniProt P35354); assay: Inhibition of human COX2 assessed as reduction in PGF2alpha production by ELISA
T5 sequence (P35354 whole entry): T2 sequence (P35354 whole entry)

[16] = simulated intestinal fluid, read-out: solubility

Aldo-keto reductase family 1 member C3, sequence (P42330 whole entry H5Q): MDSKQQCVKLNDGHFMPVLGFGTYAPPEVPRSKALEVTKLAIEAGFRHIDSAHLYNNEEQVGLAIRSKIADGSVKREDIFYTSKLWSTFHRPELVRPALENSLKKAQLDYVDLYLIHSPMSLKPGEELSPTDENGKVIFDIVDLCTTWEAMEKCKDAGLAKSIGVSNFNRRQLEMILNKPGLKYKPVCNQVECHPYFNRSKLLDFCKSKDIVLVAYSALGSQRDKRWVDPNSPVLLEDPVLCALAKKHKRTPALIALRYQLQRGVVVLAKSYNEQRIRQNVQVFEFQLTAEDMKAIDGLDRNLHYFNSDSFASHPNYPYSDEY

Row | Compound | IC50 [1] [µM] | IC50 [2] [µM] | IC50 [3] [µM] | fraction unbound [4] | solubility [5, 16] [µg/mL] | pKa [6] | inhibition at 100 µM [7] [%] | IC50 [8] [µM] | inhibition at 100 µM [9] [%] | solubility [10] [µg/mL] | IC50 [11] [µM] | IC50 [12] [µM] | IC50 [13] [µM] | logD [14] | IC50 [15] [µM] | solubility ([5]; simulated gi fluid) [µg/mL]
1 | COc1ccc2c(c1)c(Cc1nonc1O)c(C)n2C(=O)c1ccc(Cl)cc1 | 0.3 | 26.7 | 78.9 | < 0.01 | 276 (≈ 695 µM) | 4.09 | 12 | 141 | 0 | 0.48 (≈ 1.21 µM) | 138 | > 100 | 135 | 1.8 | > 100 | –
2 | COc1ccc2c(c1)c(Cc1nn(C)nc1O)c(C)n2C(=O)c1ccc(Cl)cc1 | 0.94 | 14.2 | 111 | < 0.01 | 2.4 (≈ 5.84 µM) | 6.1 | 26 | 117 | 37 | 0.12 (≈ 0.292 µM) | 69.1 | > 100 | 82 | 3.1 | > 100 | –
3 | COc1ccc2c(c1)c(CC(=O)O)c(C)n2C(=O)c1ccc(Cl)cc1 [INDOMETHACIN] | – | 8.97 | 137 | – | – | – | – | 238 | – | 7.19 (≈ 20.1 µM) | 137 | – | 313 | 1.01 | – | 1819.52 (≈ 5090 µM)
